According to the M2OR odorant receptor database:

biological target: T1, UniProt Q8VGU3; conditions: stereoisomer not certain
T1 sequence (whole entry): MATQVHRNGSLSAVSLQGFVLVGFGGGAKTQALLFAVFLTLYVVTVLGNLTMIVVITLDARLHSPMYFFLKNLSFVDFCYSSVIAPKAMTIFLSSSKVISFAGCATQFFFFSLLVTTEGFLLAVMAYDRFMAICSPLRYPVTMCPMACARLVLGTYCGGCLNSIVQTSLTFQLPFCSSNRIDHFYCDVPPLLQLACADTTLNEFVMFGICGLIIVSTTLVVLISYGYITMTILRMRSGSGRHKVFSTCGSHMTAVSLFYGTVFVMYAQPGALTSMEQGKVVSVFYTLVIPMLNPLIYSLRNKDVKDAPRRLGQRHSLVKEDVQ
In short: (§1)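 Whether a receptor–molecule pair is responsive (active) rests on the original authors' judgment that its measured signal was statistically different from baseline. Pairs without that judgment are non-responsive (inactive). Sources used varied assay methods, commonly transient luciferase assays in mammalian cell lines.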
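Also: active if original authors judged signal statistically different from baseline.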

SMILES | odorant receptor agonist call
CCCCCOC(=O)CC | inactive
CCC=CCCCCC=O | inactive
CCCC(C)C(=O)OCC (stereo not drawn) | inactive
Cc1ccc2c(c1)OCC(=O)CO2 | inactive
CCCCCC(=Cc1ccccc1)C(OC)OC | inactive
Cc1ccc(C(C)C)c(O)c1 | inactive
CC(C)=CCCC(C)=CCOC(=O)C(C)C | inactive
CC(=O)OCCc1ccccc1 | inactive
CC(=O)OCc1ccc2c(c1)OCO2 | inactive
Cc1ccc(OC(=O)C(C)C)cc1 | inactive
CCCC=O | inactive
CCCCCCC(C)O (stereo not drawn) | inactive
CC(=O)C=CC1=C(C)CCCC1(C)C | inactive
O=C([O-])CCCCCCC(=O)[O-].[H+].[H+] | inactive
CC(=O)OC1(C)CCC23CC1C(C)(C)C2CCC3C (stereo not drawn) | active
O=C(O)CCCCCCCCC(=O)O | inactive

SMILES | odorant receptor agonist call
CCCCCCCCOC=O | inactive
CCCCCCCOC(=O)C(C)C | inactive
C=CC(C)=CCC=C(C)CCC=C(C)C | inactive
C1CCOC1 | inactive
CCOC(=O)CC(C)C | inactive
CCN(CC)CC | inactive
C=C(CC)CCCC(C)(C)O | inactive
O=C(OCc1ccccc1)c1ccccc1O | inactive
C=CC(=C)CCC=C(C)C | inactive
CC1CC=CCCCCCCCCCC(=O)C1 (stereo not drawn) | inactive
CCc1occc(=O)c1O | inactive
CSSCc1ccco1 | inactive
O=C(O)CCCCCBr | inactive
CCC(C)c1nccnc1OC (stereo not drawn) | inactive
O=C(O)C1CCC1 | inactive
CC(C)=C1CCC(C)CC1=O (stereo not drawn) | inactive

biological target: T2, UniProt Q8VGV7; conditions: stereoisomer not certain
T2 sequence (whole entry): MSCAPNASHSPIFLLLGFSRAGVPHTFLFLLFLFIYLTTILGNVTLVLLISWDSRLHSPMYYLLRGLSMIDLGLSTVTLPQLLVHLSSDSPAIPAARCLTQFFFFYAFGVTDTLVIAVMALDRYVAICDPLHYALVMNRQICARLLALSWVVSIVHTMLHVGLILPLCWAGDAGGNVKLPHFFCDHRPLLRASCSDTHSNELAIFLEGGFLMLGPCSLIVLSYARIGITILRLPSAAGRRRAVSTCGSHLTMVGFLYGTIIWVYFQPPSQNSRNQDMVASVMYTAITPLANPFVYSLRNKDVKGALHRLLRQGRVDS
In short: as §1

SMILES | odorant receptor agonist call
CCCCCOC(=O)CC | inactive
CCC=CCCCCC=O | inactive
CCCC(C)C(=O)OCC (stereo not drawn) | inactive
Cc1ccc2c(c1)OCC(=O)CO2 | inactive
CCCCCC(=Cc1ccccc1)C(OC)OC | inactive
Cc1ccc(C(C)C)c(O)c1 | inactive
CC(C)=CCCC(C)=CCOC(=O)C(C)C | inactive
CC(=O)OCCc1ccccc1 | active
CC(=O)OCc1ccc2c(c1)OCO2 | inactive
Cc1ccc(OC(=O)C(C)C)cc1 | inactive
CCCC=O | inactive
CCCCCCC(C)O (stereo not drawn) | inactive
CC(=O)C=CC1=C(C)CCCC1(C)C | inactive
O=C([O-])CCCCCCC(=O)[O-].[H+].[H+] | inactive
CC(=O)OC1(C)CCC23CC1C(C)(C)C2CCC3C (stereo not drawn) | inactive
O=C(O)CCCCCCCCC(=O)O | inactive

SMILES | odorant receptor agonist call
CCCCCCCCOC=O | inactive
CCCCCCCOC(=O)C(C)C | inactive
C=CC(C)=CCC=C(C)CCC=C(C)C | inactive
C1CCOC1 | inactive
CCOC(=O)CC(C)C | inactive
CCN(CC)CC | inactive
C=C(CC)CCCC(C)(C)O | inactive
O=C(OCc1ccccc1)c1ccccc1O | inactive
C=CC(=C)CCC=C(C)C | inactive
CC1CC=CCCCCCCCCCC(=O)C1 (stereo not drawn) | inactive
CCc1occc(=O)c1O | inactive
CSSCc1ccco1 | inactive
O=C(O)CCCCCBr | inactive
CCC(C)c1nccnc1OC (stereo not drawn) | inactive
O=C(O)C1CCC1 | inactive
CC(C)=C1CCC(C)CC1=O (stereo not drawn) | inactive

biological target: T3, UniProt Q8VGX3; conditions: stereoisomer not certain
T3 sequence (whole entry): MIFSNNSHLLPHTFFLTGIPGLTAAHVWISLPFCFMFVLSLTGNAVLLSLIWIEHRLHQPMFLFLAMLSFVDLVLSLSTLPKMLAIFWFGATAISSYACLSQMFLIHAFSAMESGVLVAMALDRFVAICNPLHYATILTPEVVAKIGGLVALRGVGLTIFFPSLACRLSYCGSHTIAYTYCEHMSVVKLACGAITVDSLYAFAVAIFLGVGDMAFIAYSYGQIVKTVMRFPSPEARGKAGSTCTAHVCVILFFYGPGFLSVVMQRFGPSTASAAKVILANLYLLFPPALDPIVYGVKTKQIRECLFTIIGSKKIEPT
In short: as §1

SMILES | odorant receptor agonist call
CCCCCOC(=O)CC | inactive
CCC=CCCCCC=O | inactive
CCCC(C)C(=O)OCC (stereo not drawn) | inactive
Cc1ccc2c(c1)OCC(=O)CO2 | inactive
CCCCCC(=Cc1ccccc1)C(OC)OC | inactive
Cc1ccc(C(C)C)c(O)c1 | active
CC(C)=CCCC(C)=CCOC(=O)C(C)C | inactive
CC(=O)OCCc1ccccc1 | inactive
CC(=O)OCc1ccc2c(c1)OCO2 | inactive
Cc1ccc(OC(=O)C(C)C)cc1 | inactive
CCCC=O | inactive
CCCCCCC(C)O (stereo not drawn) | inactive
CC(=O)C=CC1=C(C)CCCC1(C)C | inactive
O=C([O-])CCCCCCC(=O)[O-].[H+].[H+] | inactive
CC(=O)OC1(C)CCC23CC1C(C)(C)C2CCC3C (stereo not drawn) | inactive
O=C(O)CCCCCCCCC(=O)O | inactive

SMILES | odorant receptor agonist call
CCCCCCCCOC=O | inactive
CCCCCCCOC(=O)C(C)C | inactive
C=CC(C)=CCC=C(C)CCC=C(C)C | inactive
C1CCOC1 | inactive
CCOC(=O)CC(C)C | inactive
CCN(CC)CC | inactive
C=C(CC)CCCC(C)(C)O | inactive
O=C(OCc1ccccc1)c1ccccc1O | inactive
C=CC(=C)CCC=C(C)C | inactive
CC1CC=CCCCCCCCCCC(=O)C1 (stereo not drawn) | inactive
CCc1occc(=O)c1O | inactive
CSSCc1ccco1 | inactive
O=C(O)CCCCCBr | inactive
CCC(C)c1nccnc1OC (stereo not drawn) | inactive
O=C(O)C1CCC1 | inactive
CC(C)=C1CCC(C)CC1=O (stereo not drawn) | inactive

biological target: T4, UniProt Q8VGX5; conditions: stereoisomer not certain
T4 sequence (whole entry): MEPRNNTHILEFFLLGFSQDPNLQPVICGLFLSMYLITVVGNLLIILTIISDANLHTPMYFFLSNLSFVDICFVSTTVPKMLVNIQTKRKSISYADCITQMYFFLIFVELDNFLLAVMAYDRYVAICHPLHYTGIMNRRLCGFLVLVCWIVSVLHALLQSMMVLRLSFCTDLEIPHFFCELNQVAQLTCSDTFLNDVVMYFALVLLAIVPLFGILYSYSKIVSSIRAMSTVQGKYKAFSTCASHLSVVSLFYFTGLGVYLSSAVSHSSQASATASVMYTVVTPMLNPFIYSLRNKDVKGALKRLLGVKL
In short: as §1

SMILES | odorant receptor agonist call
CCCCCOC(=O)CC | inactive
CCC=CCCCCC=O | inactive
CCCC(C)C(=O)OCC (stereo not drawn) | inactive
Cc1ccc2c(c1)OCC(=O)CO2 | inactive
CCCCCC(=Cc1ccccc1)C(OC)OC | inactive
Cc1ccc(C(C)C)c(O)c1 | inactive
CC(C)=CCCC(C)=CCOC(=O)C(C)C | active
CC(=O)OCCc1ccccc1 | inactive
CC(=O)OCc1ccc2c(c1)OCO2 | inactive
Cc1ccc(OC(=O)C(C)C)cc1 | inactive
CCCC=O | active
CCCCCCC(C)O (stereo not drawn) | inactive
CC(=O)C=CC1=C(C)CCCC1(C)C | active
O=C([O-])CCCCCCC(=O)[O-].[H+].[H+] | inactive
CC(=O)OC1(C)CCC23CC1C(C)(C)C2CCC3C (stereo not drawn) | inactive
O=C(O)CCCCCCCCC(=O)O | inactive

SMILES | odorant receptor agonist call
CCCCCCCCOC=O | inactive
CCCCCCCOC(=O)C(C)C | inactive
C=CC(C)=CCC=C(C)CCC=C(C)C | inactive
C1CCOC1 | inactive
CCOC(=O)CC(C)C | inactive
CCN(CC)CC | inactive
C=C(CC)CCCC(C)(C)O | inactive
O=C(OCc1ccccc1)c1ccccc1O | inactive
C=CC(=C)CCC=C(C)C | inactive
CC1CC=CCCCCCCCCCC(=O)C1 (stereo not drawn) | inactive
CCc1occc(=O)c1O | active
CSSCc1ccco1 | inactive
O=C(O)CCCCCBr | inactive
CCC(C)c1nccnc1OC (stereo not drawn) | active
O=C(O)C1CCC1 | inactive
CC(C)=C1CCC(C)CC1=O (stereo not drawn) | active
